In brackets after ≈: the same amount, converted by molar mass. Activity calls are given as the source filed them. The calls are words filed in the database; no cut-off is given here.

One test deals with Staphylococcus aureus. As to the kind of experiment: Antimicrobial activity against Staphylococcus aureus ATCC 6538 after 18 hrs by broth dilution method. To be noted: ATCC 6538, 18 h. Type of test: functional. In outline: (§1)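 Strains grown overnight in LB, then subcultured the next day in fresh LB. Compounds serially diluted in LB in 96-well plates with cell suspension. Growth read as optical density. Highest concentration tested […], as printed. Broth dilution run in triplicate. MIC50 taken from the OD readings.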

A further test deals with Candida albicans. In words: Antimicrobial activity against Candida albicans CO11 after 18 hrs by broth dilution method. Type of test: functional. The settings on record: CO11, 18 h. In outline:
as §1

Test [1] deals with Escherichia coli. As to the kind of experiment: Antimicrobial activity against wild-type Escherichia coli after 18 hrs by broth dilution method. Type of test: functional. In outline:
as §1

In the next test the test system is Micrococcus luteus. As to the kind of experiment: Antimicrobial activity against Sarcina lutea ATCC 9341 after 18 hrs by broth dilution method. Type of test: functional. To be noted: ATCC 9341, 18 h. Put shortly: as §1
The subject of test [2] is Escherichia coli. In words: Inhibition of aminoacyl tRNA synthetase in wild-type Escherichia coli S30 cell extract asessed as inhibition of [14C]-radiolabeled aminoacid incorporation at 50 uM after 5 mins by liquid scintillation counting analysis. Put shortly: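 Inhibitor incubated with 3 L E. coli wt S30 extract, as printed. Aminoacylation mix: Tris.HCl 30 mM pH 8.0, DTT 1 mM, bulk E. coli tRNA 5 g/l, ATP 3 mM, KCl 30 mM, MgCl2 8 mM, 14C-labelled amino acid 40 M (200 mCi/mmol), units as printed. Samples spotted on papers, washed with cold 10% TCA then acetone, dried. Radioactivity read by scintillation counting.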

As to `CC(C)C[C@H](N)C(=O)NS(=O)(=O)C[C@H]1O[C@@H](n2cnc3c(N)ncnc32)[C@H](O)[C@@H]1O`, the MIC50 against Staphylococcus aureus, against Candida albicans, with Escherichia coli [1] and in the test on Micrococcus luteus was more than 100 µM in each case.

For `Nc1ncnc2c1ncn2[C@@H]1O[C@H](CS(=O)(=O)NC(=O)[C@@H](N)Cc2ccc(O)cc2)[C@@H](O)[C@H]1O`, the MIC50 against Staphylococcus aureus, in the test with Candida albicans, against Escherichia coli [1] and against Micrococcus luteus was more than 100 µM in each case.

With `CC[C@H](C)[C@H](N)C(=O)NS(=O)(=O)C[C@H]1O[C@@H](n2cnc3c(N)ncnc32)[C@H](O)[C@@H]1O`, the MIC50 against Staphylococcus aureus, in the test on Candida albicans, in the test with Escherichia coli [1] and in the test on Micrococcus luteus was more than 100 µM throughout.

As to `Nc1ncnc2c1ncn2[C@@H]1O[C@H](CS(=O)(=O)NC(=O)[C@@H](N)CC(=O)O)[C@@H](O)[C@H]1O`, the MIC50 was more than 100 µM against Staphylococcus aureus, more than 100 µM in the test with Candida albicans, 50 µM (≈ 22.3 µg/mL) against Escherichia coli [1] and more than 100 µM in the test on Micrococcus luteus. Besides, the inhibition entry with Escherichia coli [2] is “Active”.

Turning to `NCC(=O)NS(=O)(=O)C[C@H]1O[C@@H](n2cnc3c(N)ncnc32)[C@H](O)[C@@H]1O`, the MIC50 in the test with Staphylococcus aureus, in the test on Candida albicans, in the test with Escherichia coli [1] and against Micrococcus luteus was more than 100 µM in each case.

Take `Nc1ncnc2c1ncn2[C@@H]1O[C@H](CS(=O)(=O)NC(=O)[C@@H](N)CO)[C@@H](O)[C@H]1O`: the MIC50 with Staphylococcus aureus, against Candida albicans, in the test on Escherichia coli [1] and against Micrococcus luteus was more than 100 µM throughout.

The values above are taken from ChEMBL document CHEMBL3407473, “5'-(N-aminoacyl)-sulfonamido-5'-deoxyadenosine: attempts for a stable alternative for aminoacyl-sulfamoyl adenosines as aaRS inhibitors” (2015).
